The species named for assay [1] is Cavia porcellus. The assay is described as follows: Compound was evaluated for potency relative to neurokinin B against SP-N system (enteric nerves of Guinea pig ileum). It is filed as functional. Put shortly:
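Neuronal SP-N receptor of guinea pig ileum assayed after desensitizing the muscular receptor with substance P methyl ester 10⁻⁷ M (2-min preincubation). Tissue in Tyrode's solution, 95% O2-5% CO2, 34 °C; isotonic contractions; peptides at 2-3-min intervals, under 30 s contact.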

Assay [2] has as its system Cricetinae gen. sp. The assay is described as follows: Compound was evaluated for potency in SP-E system and relative potency was determined against Hamster urinary bladder. It is filed as functional, Cricetulus griseus. Put shortly:
(§1)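 Isolated tissue (hamster urinary bladder or rat duodenum) in 10-mL bath of Tyrode's solution gassed with 95% O2-5% CO2 at 34 °C; isotonic contraction recorded. Duodenum: peptides applied at 2-3-min intervals, contact under 30 s. Bladder: 15-30-min intervals, contact 1-3 min.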

The species entered for assay [3] is Rattus norvegicus. The assay is described as follows: Compound was evaluated for potency in SP-E system and relative potency was determined against rat duodenum. It is filed as functional. Put shortly: as §1
The species named for assay [4] is Cavia porcellus. The assay is described as follows: Compound was evaluated for effective dose against guinea pig ileum. It is filed as functional. Put shortly: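 Guinea pig ileum in 10-mL bath of Tyrode's solution, 95% O2-5% CO2, 34 °C, with atropine 10⁻⁶ M present (muscular SP-P receptor); isotonic contractions; peptides applied at 2-3-min intervals, contact under 30 s.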

The test system of assay [5] is Cricetinae gen. sp. The assay is described as follows: Compound was evaluated for effective dose against hamster bladder. It is filed as functional, Cricetulus griseus. Put shortly: as §1
The species entered for assay [6] is Rattus norvegicus. In words: Compound was evaluated for effective dose against rat duodenum. It is filed as functional. Put shortly:
as §1

Data on 2 molecules can be found in ChEMBL document CHEMBL1123317, “[pGlu6,Pro9]SP6-11, a selective agonist for the substance P P-receptor subtype” (J Med Chem, 1986).

By EC50 is commonly meant the concentration that produces a half-maximal response. Low readings indicate higher potency in that assay, high ones lower potency in that assay.

As to `CSCC[C@H](NC(=O)[C@H](CC(C)C)NC(=O)CNC(=O)[C@@H](NC(=O)[C@H](Cc1ccccc1)NC(=O)[C@H](CO)NC(=O)[C@H](CC(=O)O)NC(=O)[C@@H](NC(=O)[C@H](CCCCN)NC(=O)[C@@H](N)Cc1c[nH]cn1)[C@@H](C)O)C(C)C)C(N)=O` [NEUROKININ A], the results for the Relative potency in assay [1], in assay [2] and in assay [3] were 0.04, 1 and 0.3, respectively.

For `CSCC[C@H](NC(=O)[C@H](CC(C)C)NC(=O)CNC(=O)[C@@H](NC(=O)[C@H](Cc1ccccc1)NC(=O)[C@H](Cc1ccccc1)NC(=O)[C@H](CC(=O)O)NC(=O)[C@H](Cc1c[nH]cn1)NC(=O)[C@H](CCSC)NC(=O)[C@@H](N)CC(=O)O)C(C)C)C(N)=O` [NEUROKININ B], the Relative potency in assay [1], in assay [2] and in assay [3] was 1 each time. The EC50 was found to be 1.5 nM in assay [4], 50 nM in assay [5] and 6.5 nM in assay [6].
